We go through three compounds from article PMC4596243 (Cancer chemotherapy and pharmacology, 2013).

What is called Cmax is the maximum level reached in the sampled fluid or tissue. The AUC(0-inf) is the area under the concentration-time curve extrapolated to infinity. The low end stands for low exposure, the high end for high exposure.

The format of series [1] is in vivo, rat. The following applies: for AUC(0-inf): AUC0–∞.
For series [2] the following is noted: TMZ administered with TNP-470; murine glioma model; cited from earlier work.
For a further series, the system named is recurrent GBM. Particulars: cited from earlier work.
For the next series, the system named is U87 glioma. Nature of the series: In vivo susceptibility-contrast MRI of tumor vasculature after cediranib. Details: species or system mice. Particulars: cediranib once daily. The method in brief:
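Mice bearing brain U87 tumours imaged at 9.4T on day 12 (2 control, 2 given test compound once daily until sacrifice) or day 21 (3 control, 1 treated). Multi-echo gradient-echo (TR 400 ms) and spin-echo (TR 2000 ms), 16 coronal 1-mm slices, 0.1 mm in-plane, before/after i.v. Feridex 25 mg Fe/kg. Vessel size from (ΔR2*/ΔR2)^3/2; manual tumour ROIs versus mirrored contralateral ROIs, histograms compared.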

The mark [3] stands for this setting: corrected for recovery, post-cediranib, individual animal.
Setting [4] is: corrected for recovery, pre-cediranib, individual animal.
Setting [5] is: post- vs pre-cediranib, tumor ECF, not statistically significant.

Several values for one entry are separate records, joined by “and”; a condition that tells them apart may be missing. Equal entries are not always repeated. Where two headings read alike, the source gives them in different places.

As for `Cn1nnc2c(C(N)=O)ncn2c1=O` [TMZ, temozolomide], the “AUC0–∞” value in series [1] (setting [3]) was 3120 ng·h/mL and 4520 ng·h/mL and 3870 ng·h/mL and 3100 ng·h/mL; in series [1] (setting [4]), 1730 ng·h/mL and 2380 ng·h/mL and 600 ng·h/mL and 2480 ng·h/mL and 1500 ng·h/mL and 1970 ng·h/mL and 2090 ng·h/mL. The Cmax in series [1] (setting [3]) was 1610 ng/mL and 650 ng/mL and 310 ng/mL and 1290 ng/mL and 640 ng/mL and 690 ng/mL; in series [1] (setting [4]) it was 460 ng/mL and 620 ng/mL and 190 ng/mL and 710 ng/mL and 690 ng/mL and 900 ng/mL and 530 ng/mL; in series [1] (male, athymic, rat, tumor ECF (brain microdialysate), po, 50 mg/kg, Cmax, corrected for recovery, post-cediranib, mean ± S.D.) it was 830 ± 450 ng/mL; in series [1] (male, athymic, rat, tumor ECF (brain microdialysate), po, 50 mg/kg, Cmax, corrected for recovery, pre-cediranib, mean ± S.D.), 590 ± 220 ng/mL; in series [1] (raw data, pre-cediranib, TMZ 50 mg/kg oral, tumor ECF, individual animal), 510 ng/mL and 540 ng/mL and 380 ng/mL and 400 ng/mL and 470 ng/mL and 100 ng/mL. Moreover, in series [1] (setting [3]), the T1/2 was 1.5 h and 1.7 h and 3.4 h. For the same compound, the AUC(0-inf) in series [1] (male, athymic, rat, tumor ECF (brain microdialysate), po, 50 mg/kg, corrected for recovery, post-cediranib, mean ± S.D.) was found to be 3720 ± 610 ng·h/mL; in series [1] (male, athymic, rat, tumor ECF (brain microdialysate), po, 50 mg/kg, corrected for recovery, pre-cediranib, mean ± S.D.), 1820 ± 640 ng·h/mL; in series [1] (male, athymic, rat, tumor ECF (brain microdialysate), po, 50 mg/kg, raw data, post-cediranib, mean ± S.D.) it was 2840 ± 400 ng·h/mL; in series [1] (male, athymic, rat, tumor ECF (brain microdialysate), po, 50 mg/kg, raw data, pre-cediranib, mean ± S.D.), 1310 ± 510 ng·h/mL. Also, the half-life in series [1] (male, athymic, rat, tumor ECF (brain microdialysate), po, 50 mg/kg, T1/2, corrected for recovery, post-cediranib, mean ± S.D.) was 2 ± 0.9 h; in series [1] (male, athymic, rat, tumor ECF (brain microdialysate), po, 50 mg/kg, T1/2, corrected for recovery, pre-cediranib, mean ± S.D.) it was 1.7 ± 0.3 h; in series [1] (male, athymic, rat, tumor ECF (brain microdialysate), po, 50 mg/kg, T1/2, raw data, post-cediranib, mean ± S.D.), 2 ± 0.9 h; in series [1] (male, athymic, rat, tumor ECF (brain microdialysate), po, 50 mg/kg, T1/2, raw data, pre-cediranib, mean ± S.D.) it was 1.7 ± 0.3 h. In addition, in series [1] (setting [5]), the “increase in ECF-TMZ AUC0-∞ after cediranib administration” value was 2.0 fold and 2 fold. In addition, the “increase in ECF-TMZ Cmax after cediranib administration” value in series [1] (setting [5]) worked out at 1.4 fold.
`CO[C@@H]1[C@H](OC(=O)NC(=O)CCl)CC[C@]2(CO2)[C@H]1[C@@]1(C)O[C@@H]1CC=C(C)C` [TNP-470]: the “reduction of TMZ in tumor concentrations” value in series [2] is 50%.
Turning to `COc1cc2c(Oc3ccc4[nH]c(C)cc4c3F)ncnc2cc1OCCCN1CCCC1` [cediranib], in the series with recurrent GBM (cediranib monotherapy, recurrent GBM patients), the “progression-free survival (PFS)” value is “increased progression-free survival”. For the same compound, in the series on recurrent GBM (once daily cediranib, patients with recurrent GBM, starting as early as one day after the treatment), the “duration of tumor vessel normalization” value was “at least 28 days”. Besides, in the series with U87 glioma (D12), the “average vessel size (ΔR2*/ΔR2)^3/2 in treated tumor” value is given as “lower compared to the contralateral ROI”. Also, in the series with U87 glioma (D21), the “effect on vessel size in treated tumor” value is recorded as “not apparent”.
